Experiments:
Porphyromonas gingivalis [1] = experiment: Growth inhibition of Porphyromonas gingivalis at 60 uM measured after 24 hrs
Streptococcus gordonii [2] = experiment: Growth inhibition of Streptococcus gordonii at 60 uM measured after 24 hrs; details: read-out: GI
[3] = (§1) Inhibition of Porphyromonas gingivalis ATCC 33277 MFA interaction with Streptococcus gordonii DL1(1) antigen 1/2 assessed as inhibition of 5(6)-carboxyfluorescein N-hydroxysuccinimide ester-labeled Porphyromonas gingivalis ATCC 33277 cell adhesion to hexidium iodide-labeled Streptococcus gordonii DL1(1) by measuring inhibition of biofilm formation preincubated with Porphyromonas gingivalis ATCC 33277 for 30 mins followed by addition to Streptococcus gordonii DL1(1) culture measured after 22 hrs by laser scanning confocal microscopy; assay type: cell-based
Outline: (§2)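 Hexidium iodide-labelled S. gordonii (OD600 0.8 in PBS, pH 7.2) was bound to coverslips for 24 h, anaerobic, 37 °C. Carboxyfluorescein-labelled P. gingivalis (OD600 0.4) was preincubated 30 min at room temperature with compound (0–60 μM final, from 1000X DMSO stock), added, then incubated 22 h anaerobically. After fixation, confocal z-stacks (488/552 nm) were taken. IC50 is 50% reduction of the green/red fluorescence ratio; triplicates, three independent experiments.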

[4] = Cytotoxicity against gingival epithelial cells (unknown origin); assay type: toxicity, cell-based; details: epithelial cell
Porphyromonas gingivalis [5] = experiment: Growth inhibition of Porphyromonas gingivalis at 40 uM measured after 24 hrs
Streptococcus gordonii [6] = experiment: Growth inhibition of Streptococcus gordonii at 40 uM measured after 24 hrs; details: read-out: GI
ATCC 33277 = experiment: as §1; assay type: cell-based
Outline: as §2

Streptococcus gordonii [7] = experiment: Growth inhibition of Streptococcus gordonii at 20 uM measured after 24 hrs; details: read-out: GI
Porphyromonas gingivalis [8] = experiment: Growth inhibition of Porphyromonas gingivalis at 20 uM measured after 24 hrs
Streptococcus gordonii [9] = experiment: Growth inhibition of Streptococcus gordonii at 5 uM measured after 24 hrs; details: read-out: GI
Porphyromonas gingivalis [10] = experiment: Growth inhibition of Porphyromonas gingivalis at 5 uM measured after 24 hrs

Compound	IC50 [3] [µM]	Activity [4]	also measured
COc1ccccc1-c1cn(Cc2nc(-c3ccc(Cl)cc3)c(-c3ccc(Cl)cc3)o2)nn1	56.8	Toxic	growth inhibition (GI) (Porphyromonas gingivalis [1]): -19.6%; inhibition at 60 µM (Streptococcus gordonii [2]): 6.6%
COc1ccccc1-c1cn(-c2ccc(-c3nc(-c4ccc(Cl)cc4)c(-c4ccc(Cl)cc4)o3)cc2)nn1	37.3	Toxic	–
Fc1ccc(-c2nc(-c3ccc(-n4cc(-c5ccccc5C(F)(F)F)nn4)cc3)oc2-c2ccc(F)cc2)cc1	12.8	Toxic	growth inhibition (GI) (Porphyromonas gingivalis [5]): 0.1%; inhibition at 40 µM (Streptococcus gordonii [6]): -11%
Clc1ccc(-c2nc(-c3ccc(-n4cc(-c5cccnc5)nn4)cc3)oc2-c2ccc(Cl)cc2)cc1	40.9	Toxic	–
COc1ccc(-c2nc(-c3cccc(-n4cc(-c5ccc(Oc6ccccc6)cc5)nn4)c3)oc2-c2ccc(OC)cc2)cc1	> 60	Toxic	–
COc1ccc(-c2nc(-c3cccc(-n4cc(-c5cccc(F)c5)nn4)c3)oc2-c2ccc(OC)cc2)cc1	5.9	Toxic	growth inhibition (GI) (Porphyromonas gingivalis [5]): -2.6%; inhibition at 40 µM (Streptococcus gordonii [6]): -9.1%
Brc1ccc(-c2nc(-c3cccc(-n4cc(-c5cccnc5)nn4)c3)oc2-c2ccc(Br)cc2)cc1	31	Toxic	–
Fc1ccc(-c2nc(Cn3cc(-c4cccc(F)c4)nn3)oc2-c2ccc(F)cc2)cc1	> 60	Toxic	–
COc1ccc2cc(-c3cn(Cc4nc(-c5ccc(Br)cc5)c(-c5ccc(Br)cc5)o4)nn3)ccc2c1	33.4	Toxic	growth inhibition (GI) (Porphyromonas gingivalis [1]): -9.9%; inhibition at 60 µM (Streptococcus gordonii [2]): -8.6%
Clc1ccc(-c2nc(Cn3cc(-c4cccnc4)nn3)oc2-c2ccc(Cl)cc2)cc1	> 60	Toxic	–
FC(F)(F)c1ccccc1-c1cn(-c2cccc(-c3nc(-c4ccc(Br)cc4)c(-c4ccc(Br)cc4)o3)c2)nn1	15.2	Toxic	growth inhibition (GI) (Porphyromonas gingivalis [5]): -0.6%; inhibition at 40 µM (Streptococcus gordonii [6]): 2%
COc1ccc2cc(-c3cn(Cc4nc(-c5ccc(F)cc5)c(-c5ccc(F)cc5)o4)nn3)ccc2c1	29.3	Toxic	growth inhibition (GI) (Porphyromonas gingivalis [1]): -3.3%; inhibition at 60 µM (Streptococcus gordonii [2]): 0.2%
Fc1ccc(-c2nc(-c3ccc(-n4cc(-c5cccnc5)nn4)cc3)oc2-c2ccc(F)cc2)cc1	25.6	Toxic	–
Fc1cccc(-c2cn(-c3ccc(-c4nc(-c5ccc(Cl)cc5)c(-c5ccc(Cl)cc5)o4)cc3)nn2)c1	15.7	Toxic	–
COc1ccc(-c2nc(-c3cccc(-n4cc(-c5ccccc5C(F)(F)F)nn4)c3)oc2-c2ccc(OC)cc2)cc1	27	Toxic	growth inhibition (GI) (Porphyromonas gingivalis [5]): -1.6%; inhibition at 40 µM (Streptococcus gordonii [6]): -9.7%
COc1ccccc1-c1cn(-c2cccc(-c3nc(-c4ccc(Br)cc4)c(-c4ccc(Br)cc4)o3)c2)nn1	15	Toxic	growth inhibition (GI) (Porphyromonas gingivalis [5]): 4.3%; inhibition at 40 µM (Streptococcus gordonii [6]): 10.5%; inhibition (ATCC 33277): Dose-dependent effect
COc1ccc(-c2nc(-c3cccc(-n4cc(-c5cccnc5)nn4)c3)oc2-c2ccc(OC)cc2)cc1	57.7	Toxic	–
c1ccc(-c2nc(Cn3cc(-c4cccnc4)nn3)oc2-c2ccccc2)cc1	> 60	Toxic	–
COc1ccc(-c2nc(-c3cccc(-n4cc(-c5cc(C(F)(F)F)cc(C(F)(F)F)c5)nn4)c3)oc2-c2ccc(OC)cc2)cc1	47.4	Toxic	–
COc1ccccc1-c1cn(Cc2nc(-c3ccc(Br)cc3)c(-c3ccc(Br)cc3)o2)nn1	43	Toxic	growth inhibition (GI) (Porphyromonas gingivalis [1]): -12.4%; inhibition at 60 µM (Streptococcus gordonii [2]): 11.1%
Fc1cccc(-c2cn(Cc3nc(-c4ccc(Cl)cc4)c(-c4ccc(Cl)cc4)o3)nn2)c1	> 60	Toxic	–
COc1ccccc1-c1cn(Cc2nc(-c3ccc(F)cc3)c(-c3ccc(F)cc3)o2)nn1	> 60	Toxic	–
Fc1ccc(-c2cn(Cc3nc(-c4ccccc4)c(-c4ccccc4)o3)nn2)cc1	> 60	Toxic	–
Fc1ccc(-c2nc(-c3ccc(-n4cc(-c5cccc(F)c5)nn4)cc3)oc2-c2ccc(F)cc2)cc1	51.5	Toxic	–
Fc1ccc(-c2nc(Cn3cc(-c4cccnc4)nn3)oc2-c2ccc(F)cc2)cc1	59.8	Toxic	–

Compound	IC50 [3] [µM]	Activity [4]	also measured
COc1ccc(-c2nc(-c3cccc(-n4cc(-c5ccc6cc(OC)ccc6c5)nn4)c3)oc2-c2ccc(OC)cc2)cc1	13	Toxic	inhibition at 20 µM (Streptococcus gordonii [7]): -1.3%; growth inhibition (GI) (Porphyromonas gingivalis [8]): 3%
Fc1cccc(-c2cn(Cc3nc(-c4ccccc4)c(-c4ccccc4)o3)nn2)c1	> 60	Toxic	–
COc1ccc2cc(-c3cn(-c4ccc(-c5nc(-c6ccc(Cl)cc6)c(-c6ccc(Cl)cc6)o5)cc4)nn3)ccc2c1	32.4	Toxic	–
COc1ccc(-c2nc(-c3cccc(-n4cc(-c5ccccc5OC)nn4)c3)oc2-c2ccc(OC)cc2)cc1	15.4	Toxic	growth inhibition (GI) (Porphyromonas gingivalis [5]): -6.2%; inhibition at 40 µM (Streptococcus gordonii [6]): 0.8%
COc1ccccc1-c1cn(-c2ccc(-c3nc(-c4ccc(F)cc4)c(-c4ccc(F)cc4)o3)cc2)nn1	7.7	Toxic	inhibition at 20 µM (Streptococcus gordonii [7]): -7.8%; growth inhibition (GI) (Porphyromonas gingivalis [8]): -0.5%
COc1ccc2cc(-c3cn(Cc4nc(-c5ccc(Cl)cc5)c(-c5ccc(Cl)cc5)o4)nn3)ccc2c1	5.3	Toxic	growth inhibition (GI) (Porphyromonas gingivalis [1]): 0.3%; inhibition at 60 µM (Streptococcus gordonii [2]): -3.8%
COc1ccc(-c2nc(-c3cccc(-n4cc(-c5ccc(F)cc5)nn4)c3)oc2-c2ccc(OC)cc2)cc1	53	Toxic	growth inhibition (GI) (Porphyromonas gingivalis [5]): -14.6%; inhibition at 40 µM (Streptococcus gordonii [6]): -22.1%
Fc1cccc(-c2cn(-c3cccc(-c4nc(-c5ccc(Br)cc5)c(-c5ccc(Br)cc5)o4)c3)nn2)c1	5	Toxic	inhibition at 5 µM (Streptococcus gordonii [9]): -5.7%; growth inhibition (GI) (Porphyromonas gingivalis [10]): -4.3%
FC(F)(F)c1ccccc1-c1cn(Cc2nc(-c3ccc(Br)cc3)c(-c3ccc(Br)cc3)o2)nn1	> 60	Toxic	–
Fc1cccc(-c2cn(Cc3nc(-c4ccc(Br)cc4)c(-c4ccc(Br)cc4)o3)nn2)c1	> 60	Toxic	–
FC(F)(F)c1ccccc1-c1cn(-c2ccc(-c3nc(-c4ccc(Cl)cc4)c(-c4ccc(Cl)cc4)o3)cc2)nn1	25.1	Toxic	–
Brc1ccc(-c2nc(Cn3cc(-c4cccnc4)nn3)oc2-c2ccc(Br)cc2)cc1	50.9	Toxic	–
FC(F)(F)c1ccccc1-c1cn(Cc2nc(-c3ccccc3)c(-c3ccccc3)o2)nn1	> 60	Toxic	–
Cc1ccccc1-c1cn(Cc2nc(-c3ccccc3)c(-c3ccccc3)o2)nn1	> 56.3	Toxic	–
FC(F)(F)c1cc(-c2cn(Cc3nc(-c4ccccc4)c(-c4ccccc4)o3)nn2)cc(C(F)(F)F)c1	> 60	Toxic	–
CCCCCc1ccc(-c2cn(Cc3nc(-c4ccccc4)c(-c4ccccc4)o3)nn2)cc1	35.5	Toxic	growth inhibition (GI) (Porphyromonas gingivalis [1]): -14.5%; inhibition at 60 µM (Streptococcus gordonii [2]): 6.6%
COc1ccc2cc(-c3cn(-c4cccc(-c5nc(-c6ccc(Br)cc6)c(-c6ccc(Br)cc6)o5)c4)nn3)ccc2c1	20.3	Toxic	–
CCCCCc1ccc(-c2cn(-c3cccc(-c4nc(-c5ccc(OC)cc5)c(-c5ccc(OC)cc5)o4)c3)nn2)cc1	> 60	Toxic	–
COc1ccc2cc(-c3cn(Cc4nc(-c5ccccc5)c(-c5ccccc5)o4)nn3)ccc2c1	> 60	Toxic	–
COc1ccc2cc(-c3cn(-c4ccc(-c5nc(-c6ccc(F)cc6)c(-c6ccc(F)cc6)o5)cc4)nn3)ccc2c1	52.2	Toxic	–
CC(C)CCNc1nc(NCCC(C)C)nc(-c2cn(Cc3nc(-c4ccccc4)c(-c4ccccc4)o3)nn2)n1	36.9	Toxic	growth inhibition (GI) (Porphyromonas gingivalis [1]): 72.8%; inhibition at 60 µM (Streptococcus gordonii [2]): 6.8%
FC(F)(F)c1ccccc1-c1cn(Cc2nc(-c3ccc(Cl)cc3)c(-c3ccc(Cl)cc3)o2)nn1	56.7	Toxic	–
c1ccc(Oc2ccc(-c3cn(Cc4nc(-c5ccccc5)c(-c5ccccc5)o4)nn3)cc2)cc1	> 60	Toxic	–
COc1ccccc1-c1cn(Cc2nc(-c3ccccc3)c(-c3ccccc3)o2)nn1	> 60	Toxic	–
Fc1ccc(-c2nc(Cn3cc(-c4ccccc4C(F)(F)F)nn3)oc2-c2ccc(F)cc2)cc1	> 60	Toxic	–

— ChEMBL document CHEMBL3861994, “1,2,3-Triazole-based inhibitors of Porphyromonas gingivalis adherence to oral streptococci and biofilm formation” (Bioorg Med Chem, 2016)
